In PMC5436510 (Theranostics, 2017):
Square brackets hold non-standard residues; d marks the D form. Peptide text beside a SMILES is read from it.

Experiments:
αvβ3 integrin = αvβ3 integrin (Homo sapiens, UniProt P05106+P06756); assay: MicroScale Thermophoresis; assay type: binding
[1] = test system: U87MG, MDA-MB-231, HepG2 and L02 cells; assay: Transwell cell migration assay; assay type: cell-based, Human; settings: peptides 40μM for 24 h, transwell 12 hours
How it was run: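 Cells at 60–70% confluence in 6-well plates were exposed to peptides (40 μM) for 24 h. They were then detached and 5×10^5 cells placed in transwell upper chambers, in triplicate, over DMEM + 10% FBS. After 12 h, unmigrated cells were swabbed off. Membranes were fixed in methanol and stained with 0.1% crystal violet, 30 min each. The dye was eluted with 33% acetic acid and read at OD570. % migration = treated/control OD570 × 100.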

U87MG-tumor-bearing mice = assay: In vivo antitumor study of peptide-Dox conjugates; parameters: species or system nude mice
How it was run: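 Female nude mice aged 6–7 weeks were inoculated s.c. in the axillary fossa with 1×10^7 U87MG cells. On day 7 they were split into five groups of 10. Saline, free Dox or peptide-Dox conjugates were given i.v. via the tail vein every other day for 7 doses, each equal to 5 mg/kg Dox. Body weight and caliper tumor volume, V = π/6·length·width², were recorded, along with survival.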

[2] = test system: p-FAK, p-PI3K, p-Ras in U87MG cells; assay: Western blot of αvβ3 downstream signalling; assay type: cell-based, Human; settings: 64μg /mL for 48 h
U87MG cells = U87MG cells (Homo sapiens, UniProt P05106+P06756); assay: Confocal cellular uptake of peptide-RhB conjugates; assay type: cell-based; settings: confocal imaging, incubation up to 4 h
Sequence of U87MG cells (P06756 31-1048): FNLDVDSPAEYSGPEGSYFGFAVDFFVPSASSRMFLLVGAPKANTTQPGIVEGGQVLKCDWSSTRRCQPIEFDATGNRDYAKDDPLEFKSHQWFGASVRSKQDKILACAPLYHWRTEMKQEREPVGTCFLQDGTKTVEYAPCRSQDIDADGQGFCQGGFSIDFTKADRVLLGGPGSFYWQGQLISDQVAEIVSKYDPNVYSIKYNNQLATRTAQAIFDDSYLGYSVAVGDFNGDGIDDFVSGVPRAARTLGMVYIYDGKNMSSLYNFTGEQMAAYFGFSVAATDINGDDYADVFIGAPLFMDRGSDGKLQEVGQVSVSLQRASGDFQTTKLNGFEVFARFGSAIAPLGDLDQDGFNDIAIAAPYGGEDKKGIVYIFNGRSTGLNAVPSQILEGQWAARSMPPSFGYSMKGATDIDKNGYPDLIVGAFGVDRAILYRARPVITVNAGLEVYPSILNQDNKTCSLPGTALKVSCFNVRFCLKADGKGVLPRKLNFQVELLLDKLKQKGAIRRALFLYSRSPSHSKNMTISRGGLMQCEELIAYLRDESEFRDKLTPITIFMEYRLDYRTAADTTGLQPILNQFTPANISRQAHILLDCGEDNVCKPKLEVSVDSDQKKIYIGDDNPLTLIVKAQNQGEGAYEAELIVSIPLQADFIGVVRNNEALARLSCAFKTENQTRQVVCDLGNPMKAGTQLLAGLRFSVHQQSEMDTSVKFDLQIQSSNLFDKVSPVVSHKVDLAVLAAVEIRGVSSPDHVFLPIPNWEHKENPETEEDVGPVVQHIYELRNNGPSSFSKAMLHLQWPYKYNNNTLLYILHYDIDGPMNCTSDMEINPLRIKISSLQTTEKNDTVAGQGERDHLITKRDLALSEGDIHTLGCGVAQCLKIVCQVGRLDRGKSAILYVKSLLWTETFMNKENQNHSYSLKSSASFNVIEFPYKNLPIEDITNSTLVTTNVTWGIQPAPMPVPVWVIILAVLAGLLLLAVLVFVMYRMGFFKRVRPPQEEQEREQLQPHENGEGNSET
Sequence of U87MG cells (P05106 27-788): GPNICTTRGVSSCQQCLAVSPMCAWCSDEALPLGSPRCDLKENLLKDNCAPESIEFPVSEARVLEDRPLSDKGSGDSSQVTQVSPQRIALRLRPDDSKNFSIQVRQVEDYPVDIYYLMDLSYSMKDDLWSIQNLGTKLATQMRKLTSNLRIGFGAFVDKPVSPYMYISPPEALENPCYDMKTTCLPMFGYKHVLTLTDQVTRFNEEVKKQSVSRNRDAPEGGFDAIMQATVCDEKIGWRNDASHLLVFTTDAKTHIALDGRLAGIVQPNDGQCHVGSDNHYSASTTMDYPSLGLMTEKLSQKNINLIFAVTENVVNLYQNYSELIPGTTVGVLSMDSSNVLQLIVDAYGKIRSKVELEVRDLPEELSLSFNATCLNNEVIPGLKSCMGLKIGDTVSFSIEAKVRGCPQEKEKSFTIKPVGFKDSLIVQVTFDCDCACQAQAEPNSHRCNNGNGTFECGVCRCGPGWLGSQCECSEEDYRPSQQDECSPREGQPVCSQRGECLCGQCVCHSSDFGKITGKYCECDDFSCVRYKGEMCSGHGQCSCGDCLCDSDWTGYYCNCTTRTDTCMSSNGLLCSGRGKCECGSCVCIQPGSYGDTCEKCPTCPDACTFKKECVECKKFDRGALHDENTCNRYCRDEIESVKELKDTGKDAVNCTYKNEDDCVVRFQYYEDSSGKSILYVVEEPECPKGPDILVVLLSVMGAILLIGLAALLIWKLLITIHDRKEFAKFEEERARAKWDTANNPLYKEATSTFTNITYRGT
How it was run: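 Cells were seeded on confocal dishes at 3×10^5 per well and left 24 h to attach. Cells were washed three times with PBS (pH 7.4), imaged by laser confocal microscopy, and uptake at 2 h was quantified as mean fluorescence intensity.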

Sequence of αvβ3 integrin (P06756 31-889): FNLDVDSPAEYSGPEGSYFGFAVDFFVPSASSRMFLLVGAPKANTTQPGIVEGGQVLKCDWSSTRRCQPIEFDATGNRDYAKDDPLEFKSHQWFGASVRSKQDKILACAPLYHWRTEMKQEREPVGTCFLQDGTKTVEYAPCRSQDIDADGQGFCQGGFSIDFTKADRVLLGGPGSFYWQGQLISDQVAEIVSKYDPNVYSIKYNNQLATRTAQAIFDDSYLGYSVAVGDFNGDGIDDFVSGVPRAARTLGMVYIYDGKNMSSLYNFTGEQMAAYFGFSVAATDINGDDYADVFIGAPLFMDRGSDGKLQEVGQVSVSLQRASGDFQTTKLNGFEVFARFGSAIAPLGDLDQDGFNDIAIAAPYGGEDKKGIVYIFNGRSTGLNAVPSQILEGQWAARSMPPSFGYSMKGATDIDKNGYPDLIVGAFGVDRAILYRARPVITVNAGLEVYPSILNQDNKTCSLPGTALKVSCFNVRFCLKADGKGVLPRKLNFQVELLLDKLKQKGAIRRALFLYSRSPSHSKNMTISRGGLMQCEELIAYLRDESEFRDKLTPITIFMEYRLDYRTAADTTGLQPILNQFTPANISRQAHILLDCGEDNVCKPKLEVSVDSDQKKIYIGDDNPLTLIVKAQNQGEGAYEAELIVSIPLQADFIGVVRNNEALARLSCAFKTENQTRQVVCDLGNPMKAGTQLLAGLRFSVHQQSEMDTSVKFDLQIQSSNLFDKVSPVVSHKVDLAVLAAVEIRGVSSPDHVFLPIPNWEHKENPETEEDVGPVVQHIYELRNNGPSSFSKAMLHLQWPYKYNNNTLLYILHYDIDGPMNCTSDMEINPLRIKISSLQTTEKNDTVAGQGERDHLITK
Sequence of αvβ3 integrin (P06756 891-1048): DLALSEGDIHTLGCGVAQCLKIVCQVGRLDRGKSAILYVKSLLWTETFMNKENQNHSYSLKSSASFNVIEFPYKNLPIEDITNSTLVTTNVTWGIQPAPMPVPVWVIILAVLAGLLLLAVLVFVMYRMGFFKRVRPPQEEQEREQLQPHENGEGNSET
Sequence of αvβ3 integrin (P05106 27-788): as the sequence (P05106 27-788) above

N=C(N)NCCC[C@H](N)C(=O)N[C@@H](Cc1c[nH]c2ccccc12)C(=O)N[C@H](CCCNC(=N)N)C(=O)O [RWr] (H-Arg-Trp-[dR]-OH)
Kd (αvβ3 integrin): 33.6 ± 4.56 nM

CC(=O)O[C@H]1C(=O)[C@@]2(C)[C@H]([C@H](OC(=O)c3ccccc3)[C@]3(O)C[C@H](OC(=O)[C@H](O)[C@@H](NC(=O)c4ccccc4)c4ccccc4)C(C)=C1C3(C)C)[C@]1(OC(C)=O)CO[C@@H]1C[C@@H]2O [PTX]
cell migration compared with the controls [1]: strong inhibition on cell migration

CCN(CC)CCNC(=O)c1c(C)[nH]c(/C=C2\C(=O)Nc3ccc(F)cc32)c1C [Sunitinib]
cell migration compared with the controls [1]: strong inhibition on cell migration

COc1cccc2c1C(=O)c1c(O)c3c(c(O)c1C2=O)C[C@@](O)(C(=O)CO)C[C@@H]3O[C@H]1C[C@H](N)[C@H](O)[C@H](C)O1 [Dox, doxorubicin]
survival rate (in words) (U87MG-tumor-bearing mice; 15-day treatment): lowest survival rate | body weight (U87MG-tumor-bearing mice; 15-day treatment, dose 5mg/kg of Dox): continual decrease in body weight | histopathology (H&E) toxicity in organs (U87MG-tumor-bearing mice; after the 15-day treatment): obvious cardiotoxicity and hepatotoxicity

CSCC[C@H](NC(=O)[C@H](CC(N)=O)NC(=O)[C@@H](CCCNC(=N)N)NC(=O)[C@H](Cc1c[nH]c2ccccc12)NC(=O)[C@@H](N)CCCNC(=N)N)C(=O)O [RWrNM] (H-RW[dR]NM-OH)
Kd (αvβ3 integrin): 8.61 ± 1.35 nM

N=C(N)NCCC[C@@H]1NC(=O)[C@H](CCCCN)NC(=O)[C@@H](Cc2ccc(O)cc2)NC(=O)[C@H](CC(=O)O)NC(=O)CNC1=O [c(RGDyK)]
cell migration compared with the controls [1]: obvious decrease in cell migration | levels of phosphorylated signalling proteins [2]: decreased the levels of p-FAK, p-PI3K, and p-Ras proteins

CCN(CC)c1ccc2c(-c3ccccc3C(=O)O)c3ccc(=[N+](CC)CC)cc-3oc2c1 [RhB, Rhodamine B]
cellular uptake (RhB fluorescence) (U87MG cells): no fluorescence was observed
